# In ChEMBL document CHEMBL1129543, “Synthesis and evaluation of N-(phenylacetyl)trifluoromethanesulfonamides as anticonvulsant agents” (J Med Chem, 1996):
# What was measured:
# [1] = species: Rattus norvegicus; assay: Protective index (TD50/ED50) was determined against scMet induced seizure in rat.; type: functional
# How it was run: (§1)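 Oral dosing in 30% PEG 400: phase IV in mice (0.01 mL/g), phase VI in Sprague-Dawley rats (0.004 mL/g). ED50/TD50 found as in phase II, at the stated time of peak effect. MES current 50 mA in mice, 150 mA in rats. Toxicity by rotorod in mice; positional sense, gait and stance in rats. PI = TD50/ED50.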
# [2] = test system: Mus musculus; assay: Median effective dose was evaluated by subcutaneous pentylenetetrazole seizure test through intraperitoneal administration; type: functional
# How it was run: (§2)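 Phase II in mice, ip dosing in 30% PEG 400. Groups of 6-12 mice per dose until at least three points fall in 10-90% protection. […] MES: 50 mA, 0.2 s corneal. scMet: pentylenetetrazol 85 mg/kg sc.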
# [3] = species: Mus musculus; assay: Time to peak activity was evaluated by Maximal electroshock seizure test in hours; type: functional
# [4] = test system: Mus musculus; assay: Anti-seizure activity was evaluated by Neurologic toxicity (rotarod test) at dose 600 mg/kg after 4.0 hours; + denotes neurotoxicity; type: functional, organism-based; set-up: dose 600 mg/kg
# How it was run: (§3)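 Phase I neurotoxicity in mice by rotorod ataxia test. Compound given ip at 30, 100, 300 or 600 mg/kg in 30% PEG 400, read 0.5 h and 4 h after. Scored ++++ to + for toxicity at 30 to 600 mg/kg; - means no toxicity.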
# [5] = species: Mus musculus; assay: Time to peak toxicity was evaluated by Maximal electroshock seizure test in hours; type: functional
# [6] = test system: Mus musculus; assay: (§4) Median effective dose was evaluated by Maximal electroshock seizure test through intraperitoneal administration; type: functional; settings: ip
# How it was run: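 Phase II in mice, ip dosing in 30% PEG 400. Groups of 6-12 mice per dose until at least three points fall in 10-90% protection.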
# [7] = test system: Mus musculus; assay: Anti-seizure activity was evaluated by Neurologic toxicity (rotarod test) at dose 300 mg/kg after 0.5 hours; ++ denotes antiseizure activity; type: functional, organism-based; set-up: dose 300 mg/kg; how it was run: as §3
# [8] = test system: Mus musculus; assay: Median toxic dose was evaluated by […] through intraperitoneal administration; type: functional
# [9] = test system: Mus musculus; assay: Anti-seizure activity was evaluated by Subcutaneous pentylenetetrazole seizure test at dose 300 mg/kg after 4.0 hours; ++ denotes antiseizure activity; type: functional, organism-based; set-up: dose 300 mg/kg
# How it was run: (§5)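 Phase I screen in mice: ip dosing at 30, 100, 300 and 600 mg/kg in 30% PEG 400, read 0.5 h and 4 h after. Pentylenetetrazol given sc at CD97 (85 mg/kg). Protection means no clonic spasm of at least 5 s over 30 min. Scored ++++ to + for 30 to 600 mg/kg.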
# [10] = test system: Mus musculus; assay: Anti-seizure activity was evaluated by Maximal electroshock seizure (MES) test at dose 300 mg/kg after 0.5 hours; ++ denotes antiseizure activity; type: functional, organism-based; set-up: dose 300 mg/kg
# How it was run: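 Phase I screen in mice: ip injection at 30, 100, 300 and 600 mg/kg in 30% PEG 400 (0.01 mL/g). Test run 0.5 h and 4 h after dosing. 60-Hz AC, 50 mA, via corneal electrodes for 0.2 s. Protection means abolition of hind-leg tonic extension. Scored ++++ to + for activity at 30 to 600 mg/kg.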
# [11] = species: Rattus norvegicus; assay: Protective index (TD50/ED50) was determined against MES induced seizure in rat.; type: functional; how it was run: as §1
# [12] = test system: Mus musculus; assay: Time to peak effect in mice was evaluated by Neurologic toxicity (rotarod test) in hours by oral administration; type: functional
# How it was run: as §1, with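 “in rats. PTZ sc 85 mg/kg in mice, 70 mg/kg in rats. Toxicity by” for “in rats. Toxicity by”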
# [13] = test system: Mus musculus; assay: Median Effective dose was evaluated by Subcutaneous pentylenetetrazole seizure test in mice by oral administration; type: functional
# [14] = test system: Rattus norvegicus; assay: Median Effective dose was evaluated by Maximal electroshock seizure (MES) test in Rats by oral administration; type: functional
# [15] = test system: Rattus norvegicus; assay: Time to peak effect in Rats was evaluated by Maximal electroshock seizure (MES) test in hours by oral administration; type: functional
# How it was run: as §1, with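 “in rats. PTZ sc 85 mg/kg in mice, 70 mg/kg in rats. Toxicity by” for “in rats. Toxicity by”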
# [16] = test system: Mus musculus; assay: Anti-seizure activity was evaluated by Subcutaneous pentylenetetrazole seizure test at dose 600 mg/kg after 0.5 hours; + denotes neurotoxicity; type: functional, organism-based; set-up: dose 600 mg/kg; how it was run: as §5
# [17] = test system: Rattus norvegicus; assay: The loss of righting reflex time was evaluated in acute control rats by hexobarbital injection at a hypnotic dose 100 mg/kg; type: functional
# How it was run: (§6)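 Rats, eight per group, dosed po daily: vehicle for 4 days then 6 mg/kg on day 5 (acute), or 6 mg/kg daily for 5 days (chronic). Hexobarbital 100 mg/kg ip on day 6. Loss-of-righting-reflex time recorded to the nearest minute; group mean taken.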
# [18] = test system: Mus musculus; assay: Time to peak effect in mice was evaluated by Subcutaneous pentylenetetrazole seizure test in hours by oral administration; type: functional
# How it was run: as §1, with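 “in rats. PTZ sc 85 mg/kg in mice, 70 mg/kg in rats. Toxicity by” for “in rats. Toxicity by”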
# [19] = test system: Mus musculus; assay: Time to peak effect in mice was evaluated by Maximal electroshock seizure (MES) test in hours by oral administration; type: functional
# How it was run: as §1, with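 “in rats. PTZ sc 85 mg/kg in mice, 70 mg/kg in rats. Toxicity by” for “in rats. Toxicity by”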
# [20] = test system: Mus musculus; assay: […] was evaluated by Neurologic toxicity (rotarod test) in mice by oral administration; type: functional
# How it was run: as §1, with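 “in rats. PTZ sc 85 mg/kg in mice, 70 mg/kg in rats. Toxicity by” for “in rats. Toxicity by”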
# [21] = species: Rattus norvegicus; assay: Total body weight up to 7th day was evaluated in grams of chronic treated rats; type: functional
# How it was run: (§7)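 Rats (eight per group) given 6 mg/kg po daily, then kept on the same regimen 2 more days. Weights taken on day 7. On day 8 rats decapitated; livers perfused with 0.9% NaCl, weighed and homogenized in 0.25 M sucrose. Microsomal assays per Franklin and Estabrook. Values given as average and deviation.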
# [22] = test system: Mus musculus; assay: Inhibition of seizures induced in mice by a convulsant dose of up to 300 mg/kg; d= No protection; type: functional, organism-based; set-up: dose 300 mg/kg
# How it was run: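 Convulsant (bicuculline, picrotoxin, strychnine or PTZ) given at CD97 as a 0.5% solution. Observed 30 min (45 min for picrotoxin). PI uses ip mouse TD50.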
# [23] = species: Rattus norvegicus; assay: Total liver Protein up to 7th day was evaluated in mg/liver of chronic treated rats; type: functional; how it was run: as §7
# [24] = species: Rattus norvegicus; assay: zInduction of NADPH cytochrome C reductase enzyme was evaluated in units of nmol/min per mg liver of chronic treated rats; type: functional; how it was run: as §7
# [25] = test system: Rattus norvegicus; assay: […] was evaluated by Neurologic toxicity (rotarod test) in Rats by oral administration; type: functional
# [26] = test system: Mus musculus; assay: Anti-seizure activity was evaluated by Neurologic toxicity (rotarod test) at dose 600 mg/kg after 0.5 hours; + denotes neurotoxicity; type: functional, organism-based; set-up: dose 600 mg/kg; how it was run: as §3
# [27] = test system: Mus musculus; assay: Inhibition of picrotoxin-induced seizures in mice by ip administration up to 300 mg/kg (d=No protection); type: functional, organism-based; set-up: dose 300 mg/kg
# How it was run: (§8)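 Phase V differentiation in mice: test drug given ip at time of peak therapeutic effect, then the CD₉₇ of each convulsant (picrotoxin, bicuculline, strychnine) given ip as a 0.5% solution; observation 30 min for bicuculline and strychnine, 45 min for picrotoxin. Drug in 30% PEG 400, 0.01 mL/g. ED₅₀ with 95% confidence intervals from ≥3 points in the 10-90% protection range, groups of 6-12 mice.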
# [28] = test system: Mus musculus; assay: as §4; type: functional; settings: ip; how it was run: as §2; remark: listed apart in the source
# [29] = test system: Rattus norvegicus; assay: Time to peak effect in Rats was evaluated by Subcutaneous pentylenetetrazole seizure test in hours by oral administration; type: functional
# How it was run: as §1, with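 “in rats. PTZ sc 85 mg/kg in mice, 70 mg/kg in rats. Toxicity by” for “in rats. Toxicity by”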
# [30] = species: Rattus norvegicus; assay: Induction of cytochrome P-450 enzyme was evaluated in units of nmol of enzyme/mg liver of chronic treated rats
# [31] = species: Rattus norvegicus; assay: Induction of p-nitroanisole-O-dimethylase enzyme was evaluated in units of nmol/min per mg liver of chronic treated rats; type: functional; how it was run: as §7
# [32] = test system: Mus musculus; assay: Median Effective dose was evaluated by Maximal electroshock seizure (MES) test in mice by oral administration; type: functional
# [33] = test system: Mus musculus; assay: Median lethal dose was evaluated by mortality after 24 hr through ip injection administration; d= Hypnosis and death occurred; type: ADME, organism-based; settings: in vivo
# How it was run: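 Mice were dosed ip in 30% PEG 400. Mortality was scored 24 h after injection in groups of eight. The 24-h LD₅₀ was derived as for the ED₅₀/TD₅₀, with 95% confidence intervals.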
# [34] = test system: Rattus norvegicus; assay: Median Effective dose was evaluated by Subcutaneous pentylenetetrazole seizure test in Rats by oral administration up to 40 mg/kg; b=no protection; type: functional, organism-based; set-up: dose 40 mg/kg
# How it was run: as §1, with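 “in rats. PTZ sc 85 mg/kg in mice, 70 mg/kg in rats. Toxicity by” for “in rats. Toxicity by”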
# [35] = test system: Rattus norvegicus; assay: The loss of righting reflex time was evaluated in chronic treated rats by hexobarbital injection at a hypnotic dose 100 mg/kg; type: functional; how it was run: as §6
# [36] = species: Mus musculus; assay: Median hypnotic dose was evaluated by loss of righting reflex; type: functional
# [37] = test system: Mus musculus; assay: Inhibition of seizures induced in mice by a convulsant dose of strychnine through ip administration; type: functional; how it was run: as §8
# [38] = test system: Rattus norvegicus; assay: Time to peak effect in Rats was evaluated by Neurologic toxicity (rotarod test) in hours by oral administration; type: functional
# [39] = species: Mus musculus; assay: Anti-seizure activity was evaluated by Neurologic toxicity (rotarod test) after 4.0 hours; - denotes no antiseizure activity; type: functional, organism-based; how it was run: as §3
smiles,measurement,setting,value
COc1ccc(CC(=O)NS(=O)(=O)C(F)(F)F)cc1,PI,[1],10
same,ED50,[2],53 mg/kg
same,TPE,[3],2
same,Activity,[4],Antiseizure activity
same,TPE,[5],0.5
same,ED50,[6],33 mg/kg
same,Activity,[7],Antiseizure activity
same,TD50,[8],557 mg/kg
same,Activity,[9],Antiseizure activity
same,Activity,[10],Antiseizure activity
same,PI,[11],17
O=C(Cc1ccccc1)NS(=O)(=O)C(F)(F)F,TPE,[12],24 h
same,PI,[1],34
same,ED50,[13],60 mg/kg
same,ED50,[14],6.1 mg/kg
same,TPE,[15],8 h
same,Activity,[16],Antiseizure activity
same,Sleep time,[17],33
same,TPE,[18],8 h
same,TPE,[19],8 h
same,ED50,[2],10 mg/kg
same,TD50,[20],> 1000 mg/kg
same,Weight,[21],128.8
same,ED50,[22],No protection
same,Protein,[23],40.4
same,Induction,[24],109.9
same,TD50,[25],40 mg/kg
same,TPE,[3],6
same,Activity,[26],Antiseizure activity
same,ED50,[27],No protection
same,ED50,[28],6.2 mg/kg
same,TPE,[29],8 h
same,Induction,[30],0.41
same,Induction,[31],0.36
same,TPE,[5],24
same,ED50,[32],8.4 mg/kg
same,LD50,[33],No protection
same,ED50,[34],No protection
same,Sleep time,[35],51
same,TD50,[8],329 mg/kg
same,HD50,[36],522 mg/kg
same,ED50,[37],56 mg/kg
same,TPE,[38],24 h
same,Activity,[39],No activity
same,PI,[11],53
